Experimental findings from ChEMBL document CHEMBL4261487, “Small structural changes of the imidazopyridine diacylglycerol acyltransferase 2 (DGAT2) inhibitors produce an improved safety profile” (Medchemcomm, 2017) are described below.

Data set [1] relates to Canis familiaris. As to the kind of experiment: Toxicity in telemetered beagle dog assessed as emesis at 5 to 50 mg/kg administered via oral gavage measured within 4 hrs of dosing. In kind it is organism-based, Canis lupus familiaris. The note with it: in vivo.
The test system of data set [2] is Canis familiaris. As to the kind of experiment: Toxicity in telemetered beagle dog assessed as increase in systolic pressure at 25 mg/kg administered via oral gavage measured during 4 hrs of post dosing. The data set is classed as organism-based, Canis lupus familiaris. The settings on record: in vivo.
Data set [3] concerns the target T1, Diacylglycerol O-acyltransferase 2 (Canis lupus familiaris, UniProt A0A8I3NDW2).
T1 sequence (A0A8I3NDW2 whole entry): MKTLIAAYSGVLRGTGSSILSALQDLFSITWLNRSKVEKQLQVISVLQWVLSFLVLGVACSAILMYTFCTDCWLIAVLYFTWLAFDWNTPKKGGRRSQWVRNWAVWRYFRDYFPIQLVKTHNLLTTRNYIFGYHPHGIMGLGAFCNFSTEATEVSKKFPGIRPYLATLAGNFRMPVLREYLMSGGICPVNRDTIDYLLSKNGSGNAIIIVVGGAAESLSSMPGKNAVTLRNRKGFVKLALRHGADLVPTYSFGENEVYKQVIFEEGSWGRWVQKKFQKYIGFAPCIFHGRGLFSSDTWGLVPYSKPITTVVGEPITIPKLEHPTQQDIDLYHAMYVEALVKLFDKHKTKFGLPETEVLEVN
As to the kind of experiment: Inhibition of dog DGAT2.

Data set [4] in a line: Apparent intrinsic clearance in dog hepatocytes assessed per million cells. The data set is classed as ADME, cell-based, Canis lupus familiaris, Hepatocyte.
Data set [5] has as its system Canis familiaris. As to the kind of experiment: Unbound AUC in beagle dog at 30 mg/kg, po qd administered for 1 month. The data set is classed as ADME, organism-based, Canis lupus familiaris. The settings on record: in vivo. Summed up:
(§1)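 Beagle dogs were dosed orally once daily in a 14-day exploratory study or 1-month toxicity studies. Steady-state systemic exposure over the 24 h dosing interval is reported as the mean of male and female values combined.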

Data set [6] relates to Canis familiaris. As to the kind of experiment: Toxicity in telemetered beagle dog assessed as increase in diastolic pressure at 5 mg/kg administered via oral gavage measured during 4 hrs of post dosing. The data set is classed as organism-based, Canis lupus familiaris. The settings on record: in vivo.
A short description of data set [7]: Half life in beagle dog at 5 mg/kg, po. The data set is classed as ADME, organism-based, Canis lupus familiaris. The note with it: in vivo.
The test system of data set [8] is Canis familiaris. Briefly: Toxicity in telemetered beagle dog assessed as increase in systolic pressure at 50 mg/kg administered via oral gavage measured during 4 hrs of post dosing. The note with it: in vivo. The data set is classed as organism-based, Canis lupus familiaris.
A short description of data set [9]: Apparent permeability of the compound at pH 7.4. In kind it is ADME. The settings on record: not told.
The test system of data set [10] is Canis familiaris. Briefly: In vivo inhibition of DGAT2 in beagle dog assessed as coverage of in vitro IC50 for dog DGAT2 at 30 mg/kg, po qd administered for 1 month. In kind it is functional, Canis lupus familiaris. Details: scale not given: the % may be the effect or the level left. Summed up: (§2)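 Beagle dogs, once-daily oral dosing for 14 days or 1 month; systemic exposure with sexes combined; coverage is the average % above dog DGAT2 IC50 at steady state over the 24 h dosing interval.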

Data set [11] deals with Canis familiaris. As to the kind of experiment: Toxicity in beagle dog at 75 mg/kg, po qd administered for 14 days. In kind it is organism-based, Canis lupus familiaris. The note with it: in vivo, 336 h.
In data set [12] the test system is Canis familiaris. Briefly: Toxicity in beagle dog assessed as prolongation of QTc interval at 100 to 150 mg/kg, po qd administered for 25 days. The data set is classed as organism-based, Canis lupus familiaris. The settings on record: in vivo, 600 h.
Data set [13] has as its system Canis familiaris. Briefly: Toxicity in telemetered beagle dog assessed as increase in systolic pressure at 75 mg/kg administered via oral gavage measured over 24 hrs. The data set is classed as organism-based, Canis lupus familiaris. The note with it: in vivo.
Data set [14] concerns Canis familiaris. As to the kind of experiment: Toxicity in beagle dog assessed as unscheduled death at 300 mg/kg, po qd administered for 14 days. The data set is classed as organism-based, Canis lupus familiaris. The settings on record: in vivo, 336 h.
The subject of data set [15] is Canis familiaris. As to the kind of experiment: Unbound Cmax in beagle dog at 2 mg/kg, po qd administered for 1 month. The data set is classed as ADME, organism-based, Canis lupus familiaris. The note with it: in vivo. Summed up:
as §1

The test system of data set [16] is Rattus norvegicus. As to the kind of experiment: Unbound Cmax in Wistar Han IGS rat at 10 mg/kg, po qd administered for 14 days. In kind it is ADME, organism-based. The note with it: in vivo, 336 h. Summed up:
(§3)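 Wistar Han rats were dosed orally once daily for 14 days (exploratory, 5/sex/dose) or 1 month (toxicity, 10/sex/dose). Toxicokinetic satellite animals (3–4/sex/dose) were used, and steady-state systemic exposure is given as the mean of male and female values combined.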

Data set [17] concerns Rattus norvegicus. As to the kind of experiment: Unbound AUC in Wistar Han IGS rat at 30 mg/kg, po qd administered for 1 month. The note with it: in vivo. The data set is classed as ADME, organism-based. The method, boiled down: as §3
The test system of data set [18] is Canis familiaris. As to the kind of experiment: Toxicity in telemetered beagle dog assessed as change in heart rate at 5 mg/kg administered via oral gavage measured over 24 hrs. In kind it is organism-based, Canis lupus familiaris. The settings on record: in vivo.
Data set [19] concerns Canis familiaris. As to the kind of experiment: Toxicity in telemetered beagle dog assessed as increase in systolic pressure at 10 mg/kg administered via oral gavage measured over 24 hrs. The data set is classed as organism-based, Canis lupus familiaris. The note with it: in vivo.
Data set [20] has as its system Canis familiaris. Briefly: Toxicity in telemetered beagle dog assessed as increase in diastolic pressure at 75 mg/kg administered via oral gavage measured over 24 hrs. The settings on record: in vivo. In kind it is organism-based, Canis lupus familiaris.
The test system of data set [21] is Canis familiaris. Briefly: Toxicity in telemetered beagle dog assessed as increase in heart rate at 20 mg/kg, iv administered as single bolus dose over 2 mins. The settings on record: in vivo. In kind it is organism-based, Canis lupus familiaris.
Data set [22] concerns Canis familiaris. Briefly: In vivo inhibition of DGAT2 in beagle dog assessed as coverage of in vitro IC50 for dog DGAT2 at 100 to 150 mg/kg, po qd administered for 1 month. In kind it is functional, Canis lupus familiaris. Set-up: scale not given: the % may be the effect or the level left. Summed up:
as §2

Data set [23] concerns Canis familiaris. Briefly: Unbound Cmax in beagle dog at 50 mg/kg, po qd administered for 1 month. The data set is classed as ADME, organism-based, Canis lupus familiaris. The settings on record: in vivo. Summed up: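 Beagle dogs were given the compound orally once daily for 1 month in a toxicity study, with 2 dogs per sex per dose group. Plasma exposure was measured at steady state across the 24 h dosing interval.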

The test system of data set [24] is Rattus norvegicus. As to the kind of experiment: Unbound Cmax in Wistar Han IGS rat at 100 mg/kg, po qd administered for 14 days. The data set is classed as ADME, organism-based. The settings on record: in vivo, 336 h. Summed up:
as §3

For data set [25], the system named is Canis familiaris. Briefly: In vivo inhibition of DGAT2 in beagle dog assessed as coverage of in vitro IC50 for dog DGAT2 at 300 mg/kg, po qd administered for 14 days. Set-up: scale not given: the % may be the effect or the level left. In kind it is functional, Canis lupus familiaris. Summed up:
as §2

Data set [26] relates to Canis familiaris. As to the kind of experiment: Toxicity in beagle dog assessed as renal tubular degeneration at 300 mg/kg, po qd administered for 14 days. The note with it: in vivo, 336 h. In kind it is organism-based, Canis lupus familiaris.
Data set [27] relates to Rattus norvegicus. As to the kind of experiment: Toxicity in Wistar Han IGS rat assessed as gastric smooth muscle degeneration at 500 mg/kg, po qd administered for 14 days. In kind it is organism-based. The settings on record: in vivo, 336 h. Summed up:
(§4)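 Wistar Han rats, daily oral dosing for 14 days (5/sex/dose) or 1 month (10/sex/dose); microscopic findings reported as incidence by sex, plus organ weights.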

For data set [28], the system named is Canis familiaris. As to the kind of experiment: Toxicity in telemetered beagle dog assessed as emesis at 20 mg/kg, iv administered as single bolus dose over 2 mins. The data set is classed as organism-based, Canis lupus familiaris. The settings on record: in vivo.
Data set [29] deals with Canis familiaris. Briefly: Toxicity in telemetered beagle dog assessed as increase in systolic pressure at 25 mg/kg administered via oral gavage measured over 24 hrs. In kind it is organism-based, Canis lupus familiaris. The note with it: in vivo.
Data set [30] relates to Rattus norvegicus. Briefly: Unbound AUC in Wistar Han IGS rat at 60 mg/kg, po qd administered for 1 month. The note with it: in vivo. In kind it is ADME, organism-based. The method, boiled down: as §3
The subject of data set [31] is Rattus norvegicus. Briefly: In vivo inhibition of DGAT2 in Wistar Han IGS rat assessed as coverage of in vitro IC50 for rat DGAT2 at 30 mg/kg, po qd administered for 1 month. Set-up: scale not given: the % may be the effect or the level left. The data set is classed as functional. The method, boiled down: (§5)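 Wistar Han rats, once-daily oral dosing for 14 days (exploratory, 5/sex/dose) or 1 month (10/sex/dose); toxicokinetics in 3–4/sex/dose with sexes combined; coverage is the average % above rat DGAT2 IC50 at steady state over the 24 h dosing interval.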

Data set [32] relates to Rattus norvegicus. Briefly: In vivo inhibition of DGAT2 in Wistar Han IGS rat assessed as coverage of in vitro IC50 for rat DGAT2 at 60 mg/kg, po qd administered for 1 month. In kind it is functional. Details: scale not given: the % may be the effect or the level left. Summed up: as §5
Data set [33] has as its system Rattus norvegicus. Briefly: Toxicity in Wistar Han IGS rat assessed as increase in heart weight at 60 to 300 mg/kg, po qd administered for 1 month. In kind it is organism-based. The settings on record: in vivo. The method, boiled down: as §4
In data set [34] the test system is Canis familiaris. Briefly: Unbound AUC in beagle dog at 300 mg/kg, po qd administered for 14 days. The settings on record: in vivo, 336 h. The data set is classed as ADME, organism-based, Canis lupus familiaris. The method, boiled down: as §1
The test system of data set [35] is Rattus norvegicus. Briefly: Unbound AUC in Wistar Han IGS rat at 300 mg/kg, po qd administered for 1 month. The data set is classed as ADME, organism-based. The note with it: in vivo. The method, boiled down:
as §3

As to `C[C@@H](c1nc2ccc(N3CCC[C@@H](C(=O)N4CCCC4)C3)nc2[nH]1)n1cc(Cl)cn1`, the Activity result in the data set on Canis familiaris [1] was “Toxic”; in the data set on Canis familiaris [2], 6 mmHg; in the data set on Canis familiaris [6], 4 to 6 mmHg; with Canis familiaris [8], 5 mmHg; in the data set with Canis familiaris [10] it was 96%. Also, in data set [3], inhibition was half-maximal at 41 nM (IC50). In addition, in data set [4], the “CLH(app)” value came to 8.4 µL/min. Besides, in the data set on Canis familiaris [5], the fAUC is 9530 ng·h/mL. The compound also had a half-life in data set [7] of 180 min. The Papp in data set [9] was found to be 13.1 ×10⁻⁶ cm/s.

On to `CS(=O)(=O)O.O=C([C@@H]1CCCN(c2ccc3nc(C4(n5cc(Cl)cn5)CC4)[nH]c3n2)C1)N1CCCC1`, for which the Activity result in the data set on Canis familiaris [11] is on record as “Non-Toxic”; with Canis familiaris [12], “Toxic”; in the data set on Canis familiaris [13] it was 5 mmHg; in the data set with Canis familiaris [14] it was “Toxic”; with Canis familiaris [18], “Non-Toxic”; with Canis familiaris [19], 3 mmHg. Also, the Activity in the data set on Canis familiaris [20] is recorded as 6 mmHg; in the data set on Canis familiaris [21], 27 bpm; in the data set with Canis familiaris [22], >99%; in the data set with Canis familiaris [25], >99%; in the data set on Canis familiaris [26], “Toxic”; in the data set on Rattus norvegicus [27], “Toxic”. The Activity entry was “Non-Toxic” with Canis familiaris [28]; 5 mmHg with Canis familiaris [29]; 92% in the data set with Rattus norvegicus [31]; 98% in the data set on Rattus norvegicus [32]; “Toxic” with Rattus norvegicus [33]. Besides, the fCmax in the data set with Canis familiaris [15] is 305 nM; in the data set on Rattus norvegicus [16], 390 nM; in the data set on Canis familiaris [23], 12.7 µM; with Rattus norvegicus [24] it was 4.65 µM. For the same compound, the fAUC came to 4630 ng·h/mL in the data set with Rattus norvegicus [17], 22600 ng·h/mL with Rattus norvegicus [30], 78300 ng·h/mL in the data set on Canis familiaris [34] and 62500 ng·h/mL with Rattus norvegicus [35].

Usually IC50 stands for the concentration that gives 50% inhibition. The term half-life denotes the time needed for the level to fall by half in the phase considered. A word on the Papp: it is the rate of passage across a membrane or cell layer, normalised by area and donor concentration.
